Laboratory results published in ChEMBL document CHEMBL4673177, “Structure-activity relationships of sulfonamides derived from carvacrol and their potential for the treatment of Alzheimer''s disease” (RSC Med Chem, 2020).
Active and inactive are the calls of the source. The calls are words filed in the database; no cut-off is given here.

Tests used:
[1] = Effect on locomotory activity in STZ-induced mouse model of Alzheimer's disease assessed as number of crossing 30 mg/kg, ip treated from 3 to 12 days by open field test (reference value: 114.00 +/- 3.12); assay type: organism-based; conditions: in vivo, time 3-12 day
Mus musculus [2] = test: Anxiolytic-like activity in STZ-induced mouse model of Alzheimer's disease assessed as open arm frequency at 30 mg/kg, ip treated from 3 to 12 days starting from 3 days post initial STZ stimulation and measured on day 14 by elevated plus maze test (reference value: 51.17%); assay type: functional; conditions: time 3-12 day
Acetylcholinesterase = Acetylcholinesterase (Homo sapiens, UniProt P22303); test: Inhibition of AChE (unknown origin) using acetylthiocholine iodide as substrate preincubated for 15 mins followed by substrate addition and measured after 30 mins by Ellman's method
Acetylcholinesterase, sequence (P22303 whole entry): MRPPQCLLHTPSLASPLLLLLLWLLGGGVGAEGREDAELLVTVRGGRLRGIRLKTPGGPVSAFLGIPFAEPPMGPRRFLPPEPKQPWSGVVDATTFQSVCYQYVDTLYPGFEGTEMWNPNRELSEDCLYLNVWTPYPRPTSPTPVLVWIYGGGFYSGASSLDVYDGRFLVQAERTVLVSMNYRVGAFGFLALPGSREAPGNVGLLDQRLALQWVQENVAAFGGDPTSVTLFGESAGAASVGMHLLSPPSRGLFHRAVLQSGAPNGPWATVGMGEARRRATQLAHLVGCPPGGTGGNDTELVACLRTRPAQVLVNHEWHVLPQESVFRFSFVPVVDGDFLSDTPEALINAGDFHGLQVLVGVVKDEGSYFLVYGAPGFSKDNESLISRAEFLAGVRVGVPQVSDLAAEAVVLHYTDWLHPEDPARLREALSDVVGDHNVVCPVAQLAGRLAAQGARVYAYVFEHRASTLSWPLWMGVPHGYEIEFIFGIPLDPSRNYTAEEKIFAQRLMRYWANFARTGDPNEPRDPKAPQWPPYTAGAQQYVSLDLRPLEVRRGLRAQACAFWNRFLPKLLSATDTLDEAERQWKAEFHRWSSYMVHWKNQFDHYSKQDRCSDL

[3] = Effect on behavioral activity in STZ-induced mouse model of Alzheimer's disease assessed as rearing at 30 mg/kg, ip treated from 3 to 12 days by open field test (reference value: 53.60 +/- 1.62); assay type: ADME, organism-based; conditions: in vivo, time 3-12 day
Mus musculus [4] = test: Anxiolytic-like activity in STZ-induced mouse model of Alzheimer's disease assessed as open arm time permanency at 30 mg/kg, ip treated from 3 to 12 days starting from 3 days post initial STZ stimulation and measured on day 14 by elevated plus maze test (reference value: 37.6%); assay type: functional; conditions: time 3-12 day
Mus musculus [5] = test: Antialzheimer activity in streptozotocin-induced mouse model of memory impairment assessed as median time of avoidance latency descent at 30 mg/kg, ip treated from 3 to 12 days starting from 3 days post initial STZ stimulation and measured on day 16 by avoidance test (reference value: 14 sec); assay type: functional; conditions: time 3-12 day
Outline: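 3-month-old female mice (25.0–30.0 g), STZ given i.c.v. as 3 μL of 2.5 mg mL-1 solution, repeated after 48 h. Vehicle or compound dosed i.p. until day 12. Training: shock 0.4 mA for 2 s on stepping down from the platform. Next-day test session without shock; descent latency timed. Reported as median with interquartile interval. N = 8–10 per group.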

Mus musculus [6] = test: Antioxidant activity in STZ-induced mouse model of Alzheimer's disease assessed as increase in GSH level in brain at 30 mg/kg, ip treated from 3 to 12 days starting from 3 days post initial STZ stimulation and measured on day 17 by spectrophotometric method; assay type: functional, organism-based; conditions: time 3-12 day
Outline: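 Brains collected one day after the last behavioural test, homogenized in phosphate buffer pH 7.4 and spun at 3000g for 15 min. Whole-brain GSH in the supernatant measured by a modified Beutler method, absorbance at 412 nm. Quantified against a GSH standard curve (5–50 μg); expressed as nmol GSH/mg protein.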

Mus musculus [7] = test: Antioxidant activity in STZ-induced mouse model of Alzheimer's disease assessed as reduction in TBARS level in brain at 30 mg/kg, ip treated from 3 to 12 days starting from 3 days post initial STZ stimulation and measured on day 17 by spectrophotometric method; assay type: functional, organism-based; conditions: time 3-12 day
Outline: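 After the final behavioural test, brain homogenate (phosphate buffer pH 7.4, 3000g for 15 min) used for TBARS. The mixture was vortexed and centrifuged at 4000g for 10 min. The organic layer was read at 532 nm.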

[8] = Effect on locomotory activity in STZ-induced mouse model of Alzheimer's disease assessed as number of crossing 0.5 mg/kg, ip treated from 3 to 12 days by open field test (reference value: 114.00 +/- 3.12); assay type: organism-based; conditions: in vivo, time 3-12 day
Mus musculus [9] = test: Anxiolytic-like activity in STZ-induced mouse model of Alzheimer's disease assessed as open arm time permanency at 0.5 mg/kg, ip treated from 3 to 12 days starting from 3 days post initial STZ stimulation and measured on day 14 by elevated plus maze test (reference value: 37.6%); assay type: functional; conditions: time 3-12 day
Outline: (§1)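 Female mice given STZ i.c.v. twice (48 h apart) were treated i.p. until day 12. Each mouse was placed in the centre of the elevated plus maze facing a closed arm and observed for 5 min. N about 8–10 per group.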

[10] = Effect on behavioral activity in STZ-induced mouse model of Alzheimer's disease assessed as rearing at 0.5 mg/kg, ip treated from 3 to 12 days by open field test (reference value: 53.60 +/- 1.62); assay type: organism-based; conditions: in vivo, time 3-12 day
Mus musculus [11] = test: Antialzheimer activity in streptozotocin-induced mouse model of memory impairment assessed as median time of avoidance latency descent at 0.5 mg/kg, ip treated from 3 to 12 days starting from 3 days post initial STZ stimulation and measured on day 16 by avoidance test (reference value: 14 sec); assay type: functional; conditions: time 3-12 day
Mus musculus [12] = test: Anxiolytic-like activity in STZ-induced mouse model of Alzheimer's disease assessed as open arm frequency at 0.5 mg/kg, ip treated from 3 to 12 days starting from 3 days post initial STZ stimulation and measured on day 14 by elevated plus maze test (reference value: 51.17%); assay type: functional; conditions: time 3-12 day; outline: as §1

Structure (SMILES)	Activity [1]	Activity (Mus musculus [2]) [%]	IC50 (Acetylcholinesterase) [µM]	Activity [3]	Activity (Mus musculus [4]) [%]	Time (Mus musculus [5]) [s]	Activity (Mus musculus [6])	Activity (Mus musculus [7])	Activity [8]	Activity (Mus musculus [9]) [%]	Activity [10]	Time (Mus musculus [11]) [s]	Activity (Mus musculus [12]) [%]
Cc1cc(S(=O)(=O)NCc2ccccn2)c(C(C)C)cc1O	102.45	69.44	6.99	46.17	76	72							
Cc1cc(S(=O)(=O)N2CCOCC2)c(C(C)C)cc1O	116.3	25.11	5.64	43.8	14.3	116.5	Active	Active					
Cc1cc(S(=O)(=O)Nc2cnccn2)c(C(C)C)cc1O	108.34	47.7	7.34	50.17	19.3	80	Active	Active					
Cc1cc(S(=O)(=O)NN)c(C(C)C)cc1O	98.45	43.31	9.24	44.18	17.1	130	Active	Active					
COc1ccc2c3c1O[C@H]1C[C@@H](O)C=C[C@@]31CCN(C)C2 [GALANTAMINE]									122.5	6.6	54.23	122.5	22.3
Cc1cc(S(=O)(=O)Nc2ccccc2O)c(C(C)C)cc1O	107	41.9	8.74	44.56	42	107	Active	Active					
Cc1ccc(C(C)C)cc1O [CARVACROL]			284										
